High-throughput results deposited in PubChem BioAssay by several laboratories.
SMARCA2 activ = SMARCA2 (BRM) function activators, primary screen, cell-based, luminescence, high throughput. MG213 cells, MMTV-luciferase reporter, dexamethasone, overnight. activation, % at 9.1 µM. hit rate 1% among 370,000. AID 652017, 2013; in the data active means activation above about 7.8%
ASAP1 inh = inhibitors of human ASAP1 ArfGAP activity, primary screen, biochemical, fluorescence polarization; Arf-GAP with SH3 domain, ANK repeat and PH domain-containing protein 1 (Homo sapiens), …; ASAP1-stimulated ARF1 GTP hydrolysis, GDP FP detection; inhibition, % at 16.5 µM; hit rate 0.19% among 360,000; AID 624377, 2012; in the data active means inhibition above about 25%
Target sequence (Q9ULH1 325-724 limits assumed): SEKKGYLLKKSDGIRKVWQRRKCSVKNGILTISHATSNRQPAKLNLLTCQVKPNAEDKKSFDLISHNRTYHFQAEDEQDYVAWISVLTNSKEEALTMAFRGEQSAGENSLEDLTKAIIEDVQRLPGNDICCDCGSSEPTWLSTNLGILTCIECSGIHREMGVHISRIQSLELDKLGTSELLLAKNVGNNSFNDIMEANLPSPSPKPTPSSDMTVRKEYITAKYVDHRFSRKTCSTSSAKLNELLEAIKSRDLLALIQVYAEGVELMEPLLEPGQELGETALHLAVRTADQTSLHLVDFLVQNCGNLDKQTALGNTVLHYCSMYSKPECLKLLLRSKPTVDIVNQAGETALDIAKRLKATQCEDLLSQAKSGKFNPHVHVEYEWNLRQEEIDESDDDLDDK
ARFGAP1 inh = inhibitors of rat ARFGAP1 GAP activity, primary screen, biochemical, fluorescence polarization, GDP tracer. ADP-ribosylation factor GTPase-activating protein 1 (Rattus norvegicus), Q62848. Arfgap1-stimulated ARF1 GTP hydrolysis, GDP FP detection. inhibition, % at 16.5 µM. hit rate 0.26% among 360,000. AID 651572, 2012;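 active means inhibition above a per-plate limit, mean inhibition of low control wells plus 3 SD, cut at about 25% in these data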
Target sequence (Q62848 1-136 limits assumed): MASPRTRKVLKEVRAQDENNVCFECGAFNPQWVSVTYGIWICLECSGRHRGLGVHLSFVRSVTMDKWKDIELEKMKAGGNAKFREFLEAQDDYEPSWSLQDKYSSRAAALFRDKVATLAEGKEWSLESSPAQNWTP
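System: truncated rat Arfgap1 GAP domain / Medium: HEPES-based buffer, pH 7.5 / Also added: N-terminally truncated human ARF1-GTP substrate / Incubation: enzyme reaction 120 min at 25 °C after 20 min preincubation / Measured by: FP of antibody-bound GDP Alexa 633 tracer, ex 620/em 688 nm / Replicates: singlicate, each compound tested once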
esBAF inh = Bmi1 luciferase reporter increase in mESCs, primary screen, esBAF inhibitor project, mouse ES cells, Bmi1 luciferase knock-in, single point. AID 602393, 2012. 24 h; 100% = twice the neutral-well signal. reporter increase, % at 12.5 µM. hit rate 2% among 350,000; in the data active means activation above about 40%;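 further: a rise in the Bmi1 reporter signal indicates esBAF inhibition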
A number is an active result. In the library only some 2.6% were active in any assay of this set; here they are far more common.

Cc1ccccc1C(=O)NC(=S)Nc1ncccn1 was read as SMARCA2 activ inactive, ASAP1 inh inactive, ARFGAP1 inh inactive and esBAF inh 47.
Screening COc1cccc(NC(=O)c2csc3c2CCCC3)c1 returned SMARCA2 activ inactive, ASAP1 inh inactive, ARFGAP1 inh inactive and esBAF inh 69.
`CCOc1ccc(NC(=O)c2ccc3c(c2)N(C)CCS3)cc1` gave SMARCA2 activ inactive, ASAP1 inh inactive, ARFGAP1 inh inactive and esBAF inh 72.
O=C1C2C3C=CC(C4CC34)C2C(=O)N1/N=C/c1c[nH]c2ccccc12 (configuration not stated) was read as SMARCA2 activ inactive, ASAP1 inh inactive, ARFGAP1 inh inactive and esBAF inh 57.1.
`Cc1cccc(-c2nc(C#N)c(NCc3ccco3)o2)c1` gave SMARCA2 activ inactive, ASAP1 inh inactive, ARFGAP1 inh inactive and esBAF inh 58.6.
CCN1[C@@H]2Cn3c(ccc(/C=C/c4ccccc4)c3=O)[C@H]1[C@@H](C(=O)N1CCCCC1)[C@@H]2CO was read as esBAF inh inactive.
`COc1ccc(OC)c(NC(=O)c2cccnc2)c1` gave SMARCA2 activ inactive, ASAP1 inh inactive, ARFGAP1 inh inactive and esBAF inh inactive.
For COc1ccc2oc(C(=O)N3CCCc4ccccc43)c(C)c2c1 the results were SMARCA2 activ inactive, ASAP1 inh inactive, ARFGAP1 inh inactive and esBAF inh 74.8.
`CC(Oc1ccc(Cl)cc1Cl)c1nc(-c2ccccn2)no1` (configuration not stated) gave SMARCA2 activ inactive, ASAP1 inh inactive, ARFGAP1 inh inactive and esBAF inh 103.
`O=C(C[C@@H]1CC[C@@H]2[C@H](COC[C@H](O)CN2S(=O)(=O)c2cccc(Cl)c2)O1)NCc1ccc2c(c1)OCO2` gave esBAF inh inactive.
O=C1NC(=O)/C(=C/c2ccc(O)cc2)S1 was read as SMARCA2 activ inactive, ASAP1 inh inactive and ARFGAP1 inh inactive.
`O=C1Nc2ccccc2C1=Nc1cccc([N+](=O)[O-])c1` gave SMARCA2 activ inactive, ASAP1 inh inactive and ARFGAP1 inh inactive.
`COC(=O)c1c(C)[nH]c(C(=O)CSc2nnnn2-c2ccccc2)c1C` gave SMARCA2 activ inactive, ASAP1 inh inactive, ARFGAP1 inh inactive and esBAF inh 48.4.
`Clc1ccc(-n2nnc(-c3cccnc3Cl)n2)cc1Cl` gave SMARCA2 activ inactive, ASAP1 inh inactive, ARFGAP1 inh inactive and esBAF inh 54.7.
Screening C[C@@H]1CN([C@H](C)CO)C(=O)c2cccc(NC(=O)Nc3ccc4c(c3)OCO4)c2O[C@H]1CN(C)S(=O)(=O)c1cccs1 returned esBAF inh 47.
For CCOC(=O)c1cnc(SCc2ccc(C)cc2)nc1N the results were SMARCA2 activ inactive, ASAP1 inh inactive, ARFGAP1 inh inactive and esBAF inh 61.
For C[C@@H]1CN([C@@H](C)CO)C(=O)c2c(c3ccccc3n2C)-c2ccccc2CO[C@@H]1CN(C)C(=O)Nc1ccc2c(c1)OCO2 the results were esBAF inh 50.
Screening CN1C(=O)c2cc(NS(C)(=O)=O)ccc2OC[C@H]2O[C@@H](CC(=O)NC3CCCCC3)CC[C@H]21 returned esBAF inh inactive.
Screening CCn1c2ccccc2c2cc(NC(=O)C(=O)N3CCOCC3)ccc21 returned SMARCA2 activ inactive, ASAP1 inh inactive, ARFGAP1 inh inactive and esBAF inh 71.
`CCOC(=O)c1cnc(SCCc2ccccc2)nc1N` gave SMARCA2 activ inactive, ASAP1 inh inactive, ARFGAP1 inh inactive and esBAF inh 42.
`COc1cc(CNc2ccc3[nH]c(=O)[nH]c3c2)ccc1OCc1ccc(Cl)cc1` gave SMARCA2 activ inactive, ASAP1 inh inactive, ARFGAP1 inh inactive and esBAF inh 54.7.
Screening Cc1ccc(S(=O)(=O)Nc2ccc3c(c2)CC(=O)N([C@H](C)CO)C[C@H](C)[C@@H](CN(C)S(=O)(=O)c2c(C)noc2C)O3)cc1 returned esBAF inh inactive.
Screening O=C1CN(C(=O)OCc2ccccc2)c2ccccc2N1 returned SMARCA2 activ inactive, ASAP1 inh inactive, ARFGAP1 inh inactive and esBAF inh 50.
`COc1cccc(NC(=O)N[C@@H]2C=C[C@@H](CC(=O)Nc3ccc(-c4ccccc4)cc3)O[C@@H]2CO)c1` gave esBAF inh inactive.
O=C(Nc1nccs1)c1csc2c1CCCC2 was read as SMARCA2 activ inactive, ASAP1 inh inactive, ARFGAP1 inh inactive and esBAF inh 63.
Screening COc1ccc(CN(C)C[C@H]2Oc3ccc(NC(=O)NC4CCCCC4)cc3C(=O)N([C@@H](C)CO)C[C@@H]2C)cc1 returned esBAF inh inactive.
Screening COc1cc(-c2cc3nc(NCCN(C)C)ccn3n2)cc(OC)c1OC returned SMARCA2 activ inactive, ASAP1 inh inactive, ARFGAP1 inh inactive and esBAF inh inactive.
`C[C@@H]1CN([C@@H](C)CO)C(=O)c2cc(NC(=O)C3CC3)ccc2O[C@H]1CN(C)Cc1ccc(-c2ccccc2)cc1` gave esBAF inh inactive.
For COc1ccc(OCCOC(=O)Nc2ccccc2)cc1 the results were SMARCA2 activ inactive, ASAP1 inh inactive, ARFGAP1 inh inactive and esBAF inh inactive.
For CSc1cccc(NC(=O)c2cccc3cccnc23)c1 the results were SMARCA2 activ inactive, ASAP1 inh inactive, ARFGAP1 inh inactive and esBAF inh 48.
Screening O=C(Nc1ccc2c(c1)[C@H]1C[C@@H](CC(=O)N3CCc4ccccc4C3)O[C@@H](CO)[C@H]1O2)C1CCOCC1 returned esBAF inh inactive.
For Cc1ccc(NC(=O)CN(C)C(=O)c2ccc(-n3cncn3)c([N+](=O)[O-])c2)cc1 the results were SMARCA2 activ inactive, ASAP1 inh inactive and ARFGAP1 inh inactive.
Screening C[C@@H]1CN([C@H](C)CO)C(=O)c2cccc(NS(=O)(=O)c3ccc(Cl)cc3)c2O[C@@H]1CN(C)Cc1ccc(C(=O)O)cc1 returned esBAF inh inactive.
COc1ccc(NC(=O)c2cc(C(C)C)on2)c(OC)c1 was read as SMARCA2 activ inactive, ASAP1 inh inactive, ARFGAP1 inh inactive and esBAF inh 50.5.
Screening C[C@H]1CN([C@@H](C)CO)C(=O)c2cc(NS(=O)(=O)c3cn(C)cn3)ccc2O[C@@H]1CN(C)C returned esBAF inh inactive.
CNC[C@H]1Oc2ccc(NC(=O)NC3CCCCC3)cc2CC(=O)N([C@@H](C)CO)C[C@H]1C was read as esBAF inh inactive.
Screening Cc1ccc(NC(=O)Nc2ncccc2C)cc1 returned SMARCA2 activ inactive, ASAP1 inh inactive and ARFGAP1 inh inactive.
O=C(Nc1ccc(F)cc1)c1ccc2ncsc2c1 was read as SMARCA2 activ inactive, ASAP1 inh inactive, ARFGAP1 inh inactive and esBAF inh inconclusive.
For CC(C)NC(=O)N(C)C[C@@H]1OCCCC[C@H](C)Oc2ccc(NC(=O)Nc3ccc4c(c3)OCO4)cc2C(=O)N([C@H](C)CO)C[C@@H]1C the results were esBAF inh 48.
O=C(c1ccccc1F)N1C[C@H]2[C@@H](c3ccccc31)[C@@H](CO)N2CC1CCCCC1 was read as esBAF inh inactive.
